Reference: ChEMBL document CHEMBL1949557, “Discovery of INCB3284, a Potent, Selective, and Orally Bioavailable hCCR2 Antagonist” (ACS Med Chem Lett, 2011)
pIC50: −log10 of the molar value. The source made the active and inactive calls. No cut-off for these calls is given here.

Columns and labels:
[1] = target: T1, C-C chemokine receptor type 2 (Homo sapiens, UniProt P41597); experiment: Displacement of [125I]MCP1 from CCR2 in human PBMC after 30 mins by gamma counter
[2] = target: T1, C-C chemokine receptor type 2; experiment: Inhibition of human CCR2-mediated Erk phosphorylation
[3] = target: T2, C-C chemokine receptor type 1 (Homo sapiens) (UniProt P32246); experiment: Inhibition of CCR1 at 1 uM
T2 sequence (whole entry): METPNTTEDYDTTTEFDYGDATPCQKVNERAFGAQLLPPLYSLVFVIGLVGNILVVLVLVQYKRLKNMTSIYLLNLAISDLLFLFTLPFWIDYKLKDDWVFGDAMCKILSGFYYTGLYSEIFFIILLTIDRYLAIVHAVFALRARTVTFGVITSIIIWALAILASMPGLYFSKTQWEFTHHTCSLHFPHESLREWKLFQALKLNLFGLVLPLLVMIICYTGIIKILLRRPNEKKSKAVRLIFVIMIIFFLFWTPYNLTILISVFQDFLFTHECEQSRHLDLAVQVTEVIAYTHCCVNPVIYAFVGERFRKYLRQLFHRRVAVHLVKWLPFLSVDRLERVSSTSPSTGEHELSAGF
In short: (§1)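 Cerep selectivity panel of over 50 ion channels, transporters, chemokine receptors and other GPCRs. Single test concentration of 1 μM, scored for significant inhibition.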

[4] = target: T3, C-C chemokine receptor type 3 (Homo sapiens) (UniProt P51677); experiment: Inhibition of CCR3 at 1 uM; in short: as §1
T3 sequence (whole entry): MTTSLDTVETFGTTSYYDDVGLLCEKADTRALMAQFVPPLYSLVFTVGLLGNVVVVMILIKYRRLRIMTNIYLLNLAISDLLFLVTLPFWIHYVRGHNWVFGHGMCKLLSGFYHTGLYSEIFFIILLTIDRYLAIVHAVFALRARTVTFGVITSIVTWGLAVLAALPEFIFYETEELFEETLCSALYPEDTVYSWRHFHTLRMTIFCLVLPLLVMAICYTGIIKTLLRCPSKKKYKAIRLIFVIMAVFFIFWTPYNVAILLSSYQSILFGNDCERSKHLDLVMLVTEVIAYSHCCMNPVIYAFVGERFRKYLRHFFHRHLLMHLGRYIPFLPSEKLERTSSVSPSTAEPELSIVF

[5] = target: T4, C-X-C chemokine receptor type 3 (Homo sapiens) (UniProt P49682); experiment: Inhibition of CXCR3 at 1 uM; in short: as §1
T4 sequence (whole entry): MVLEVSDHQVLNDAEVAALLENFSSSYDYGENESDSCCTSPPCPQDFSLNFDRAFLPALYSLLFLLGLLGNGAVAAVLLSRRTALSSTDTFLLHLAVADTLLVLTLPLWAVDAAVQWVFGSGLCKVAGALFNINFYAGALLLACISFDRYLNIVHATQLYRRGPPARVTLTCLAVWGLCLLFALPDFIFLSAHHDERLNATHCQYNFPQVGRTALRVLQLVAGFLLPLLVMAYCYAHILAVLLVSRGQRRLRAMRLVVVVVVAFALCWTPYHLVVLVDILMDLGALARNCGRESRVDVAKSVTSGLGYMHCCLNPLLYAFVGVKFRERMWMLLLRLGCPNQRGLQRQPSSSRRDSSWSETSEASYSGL

[6] = target: T5, C-X-C chemokine receptor type 5 (Homo sapiens) (UniProt P32302); experiment: Inhibition of CXCR5 at 1 uM; in short: as §1
T5 sequence (whole entry): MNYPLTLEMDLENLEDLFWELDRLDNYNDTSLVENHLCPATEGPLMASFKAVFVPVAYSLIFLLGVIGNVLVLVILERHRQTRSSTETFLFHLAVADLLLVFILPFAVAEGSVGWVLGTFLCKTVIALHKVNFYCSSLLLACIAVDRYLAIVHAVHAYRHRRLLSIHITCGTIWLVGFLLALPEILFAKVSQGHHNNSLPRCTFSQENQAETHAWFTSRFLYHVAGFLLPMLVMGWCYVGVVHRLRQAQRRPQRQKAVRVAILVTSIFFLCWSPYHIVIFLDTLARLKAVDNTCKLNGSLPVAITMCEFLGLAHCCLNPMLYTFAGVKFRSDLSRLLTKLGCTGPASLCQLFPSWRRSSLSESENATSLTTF

[7] = test system: Liver; experiment: Metabolic stability in human liver S9 fraction assessed as glutathione adduct formation in presence of glutathione; type: ADME, subcellular
[8] = test system: Liver; experiment: Metabolic stability in human liver S9 fraction assessed as glutathione adduct formation in presence of glutathione and NADPH; type: ADME, subcellular
[9] = target: Cytochrome P450 2D6 (Homo sapiens, UniProt P10635); experiment: Inhibition of CYP2D6; type: ADME
Sequence of Cytochrome P450 2D6 (P10635 whole entry): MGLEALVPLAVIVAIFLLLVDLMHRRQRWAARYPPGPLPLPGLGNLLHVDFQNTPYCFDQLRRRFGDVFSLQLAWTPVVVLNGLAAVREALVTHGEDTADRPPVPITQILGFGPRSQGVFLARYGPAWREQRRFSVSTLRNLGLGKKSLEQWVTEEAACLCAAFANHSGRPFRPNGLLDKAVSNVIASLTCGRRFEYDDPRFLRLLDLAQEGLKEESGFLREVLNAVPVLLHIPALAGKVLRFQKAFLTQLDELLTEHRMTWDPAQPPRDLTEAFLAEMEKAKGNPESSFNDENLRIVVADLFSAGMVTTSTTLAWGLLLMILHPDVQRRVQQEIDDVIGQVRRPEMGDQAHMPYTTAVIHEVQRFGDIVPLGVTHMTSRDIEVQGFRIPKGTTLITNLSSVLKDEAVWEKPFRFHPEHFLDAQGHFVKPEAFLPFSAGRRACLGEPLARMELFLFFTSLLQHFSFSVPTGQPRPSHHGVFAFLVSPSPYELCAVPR

[10] = test system: Rattus norvegicus; experiment: Clearance in rat at 5 mg/kg, iv; type: ADME, organism-based; parameters: dose 5 mg/kg, route intravenous; conditions: in vivo
In short: (§2)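 Pharmacokinetics run in rats, dogs, cynomolgus monkeys and chimpanzees, with two animals per species for the iv arm and two per species for the oral arm. Parameters were derived per species and route: CL, Vss and T1/2 from iv dosing; Cmax, Tmax, AUC, T1/2 and F% from oral dosing. Values are reported as mean ± spread.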

[11] = Tmax in rat at 10 mg/kg, po; type: ADME, organism-based; parameters: dose 10 mg/kg, route oral; conditions: in vivo; in short: as §2
[12] = Half life in rat at 10 mg/kg, po; type: ADME, organism-based; parameters: dose 10 mg/kg, route oral; conditions: in vivo; in short: as §2
[13] = test system: Rattus norvegicus; experiment: Oral bioavailability in rat at 10 mg/kg; type: ADME, organism-based; conditions: in vivo; in short: as §2
[14] = Half life in dog at 5 mg/kg, iv; type: ADME, organism-based, Canis lupus familiaris; parameters: dose 5 mg/kg, route intravenous; conditions: in vivo; in short: as §2
[15] = Cmax in dog at 30 mg/kg, po; type: ADME, organism-based, Canis lupus familiaris; parameters: dose 30 mg/kg, route oral; conditions: in vivo; in short: as §2
[16] = Tmax in dog at 30 mg/kg, po; type: ADME, organism-based, Canis lupus familiaris; parameters: dose 30 mg/kg, route oral; conditions: in vivo; in short: as §2
[17] = AUC in dog at 30 mg/kg, po; type: ADME, organism-based, Canis lupus familiaris; parameters: dose 30 mg/kg, route oral; conditions: plasma; in short: as §2
[18] = Oral bioavailability in dog at 30 mg/kg; type: ADME, organism-based, Canis lupus familiaris; conditions: in vivo; in short: as §2
[19] = Half life in cynomolgus monkey at 5 mg/kg, iv; type: ADME, organism-based, Macaca fascicularis; parameters: dose 5 mg/kg, route intravenous; conditions: in vivo; in short: as §2
[20] = Cmax in cynomolgus monkey at 30 mg/kg, po; type: ADME, organism-based, Macaca fascicularis; parameters: dose 30 mg/kg, route oral; conditions: in vivo; in short: as §2
[21] = Tmax in cynomolgus monkey at 30 mg/kg, po; type: ADME, organism-based, Macaca fascicularis; parameters: dose 30 mg/kg, route oral; conditions: in vivo; in short: as §2
[22] = AUC in cynomolgus monkey at 30 mg/kg, po; type: ADME, organism-based, Macaca fascicularis; parameters: dose 30 mg/kg, route oral; conditions: plasma; in short: as §2
[23] = Half life in cynomolgus monkey at 30 mg/kg, po; type: ADME, organism-based, Macaca fascicularis; parameters: dose 30 mg/kg, route oral; conditions: in vivo; in short: as §2
[24] = Oral bioavailability in cynomolgus monkey at 30 mg/kg; type: ADME, organism-based, Macaca fascicularis; conditions: in vivo; in short: as §2
[25] = Clearance in chimpanzee at 1 mg/kg, iv; type: ADME, organism-based, Pan troglodytes; parameters: dose 1 mg/kg, route intravenous; conditions: in vivo; in short: as §2
[26] = Half life in chimpanzee at 1 mg/kg, iv; type: ADME, organism-based, Pan troglodytes; parameters: dose 1 mg/kg, route intravenous; conditions: in vivo; in short: as §2
[27] = Tmax in chimpanzee at 4 mg/kg, po; type: ADME, organism-based, Pan troglodytes; parameters: dose 4 mg/kg, route oral; conditions: in vivo; in short: as §2
[28] = Half life in chimpanzee at 4 mg/kg, po; type: ADME, organism-based, Pan troglodytes; parameters: dose 4 mg/kg, route oral; conditions: in vivo; in short: as §2
[29] = Oral bioavailability in chimpanzee at 4 mg/kg; type: ADME, organism-based, Pan troglodytes; conditions: in vivo; in short: as §2

T1 sequence (P41597 whole entry): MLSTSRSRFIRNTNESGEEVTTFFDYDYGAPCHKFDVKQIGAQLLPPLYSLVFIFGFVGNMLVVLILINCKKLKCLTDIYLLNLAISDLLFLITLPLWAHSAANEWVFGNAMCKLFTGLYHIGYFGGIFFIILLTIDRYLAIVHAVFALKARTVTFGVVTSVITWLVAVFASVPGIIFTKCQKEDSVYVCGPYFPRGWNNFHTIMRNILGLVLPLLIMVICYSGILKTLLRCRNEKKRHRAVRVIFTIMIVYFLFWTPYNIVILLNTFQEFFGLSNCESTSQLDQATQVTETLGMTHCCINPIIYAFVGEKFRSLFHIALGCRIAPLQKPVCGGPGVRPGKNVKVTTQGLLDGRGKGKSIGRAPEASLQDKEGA

COc1ccc([C@]2(O)CC[C@H](N3CC[C@@H](NC(=O)CNC(=O)c4cccc(C(F)(F)F)c4)C3)CC2)cn1.CS(=O)(=O)O
pIC50 [1]: 8.43 | pIC50 [2]: 8.59 | inhibition [3]: inactive | inhibition [4]: inactive | inhibition [5]: inactive | inhibition [6]: inactive | Stability [7]: Stable | Stability [8]: Stable | pIC50 [9]: < 4.60 | CL [10]: 56.7 mL/min/kg | Tmax [11]: 4 h | half-life [12]: 2.9 h | F [13]: 20% | half-life [14]: 3.5 h | Cmax [15]: 7.81 µM | Tmax [16]: 1.5 h | AUC [17]: 33.3 µM·h | bioavailability [18]: 31% | half-life [19]: 2.2 h | Cmax [20]: 2.63 µM | Tmax [21]: 1.5 h | AUC [22]: 9.08 µM·h | half-life [23]: 5.1 h | bioavailability [24]: 13% | clearance [25]: 5.83 mL/min/kg | half-life [26]: 3.8 h | Tmax [27]: 2 h | half-life [28]: 5.3 h | bioavailability [29]: 23%
